Data on nine molecules can be found in ChEMBL document CHEMBL1158991, “Cytotoxic and antimalarial constituents of the roots of Eurycoma longifolia” (J Nat Prod, 1991).

One assay deals with KB. As to the kind of experiment: Cytotoxicity against human KB cells. Type of assay: functional. Particulars: read-out: ED50 (the source's name).
Assay [1] in a line: Cytotoxicity against human KBV1 cells. The assay is classed as functional. Conditions: KB-V1, read-out: ED50 (the source's name).
The nature of assay [2]: Cytotoxicity against human fibrosarcoma cells. Type of assay: functional. Conditions: Fibrosarcoma cell, read-out: ED50 (the source's name).
Assay [3] can be described thus: Cytotoxicity against human melanoma cells. Type of assay: functional. Conditions: Melanoma cell, read-out: ED50 (the source's name).
Assay [4] in a line: Cytotoxicity against human lung cancer cells. The assay is classed as functional. Conditions: Cancer cell lines, read-out: ED50 (the source's name).
The nature of assay [5]: Cytotoxicity against human breast cancer cells. The assay is classed as functional. Particulars: Cancer cell lines, read-out: ED50 (the source's name).
Assay [6] can be described thus: Cytotoxicity against human colon cancer cells. Type of assay: functional. Conditions: Cancer cell lines, read-out: ED50 (the source's name).
In a further assay the test system is P388. The assay is described as follows: Cytotoxicity against mouse P388 cells. The assay is classed as functional. Particulars: read-out: ED50 (the source's name).
Assay [7] deals with Plasmodium falciparum. The assay is described as follows: Antimalarial activity against Plasmodium falciparum D6 in human erythrocytes after 24 hrs by [3H]hypoxanthine uptake. The assay is classed as functional, organism-based. In short, it runs like this: (§1)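 P. falciparum (D-6 chloroquine-sensitive, W-2 chloroquine-resistant) kept in type A+ human erythrocytes, RPMI-1640 with 32 mM NaHCO3, 35 mM HEPES and 10% heat-inactivated A+ plasma, 5% O2/5% CO2/90% N2, 37°. Assay: 0.5–1.0% parasitemia, 1.0% hematocrit, triplicates over 7-5000 ng/ml, 24 h. Then 0.5 µCi [3H]-hypoxanthine added for a further 18-24 h. Uninfected-cell dpm subtracted. IC50 by linear regression.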

For assay [8], the system named is Plasmodium falciparum. As to the kind of experiment: Antimalarial activity against Plasmodium falciparum W2 in human erythrocytes after 24 hrs by [3H]hypoxanthine uptake. Type of assay: functional, organism-based. In short, it runs like this:
as §1

Converted amounts (≈) assume the structure as drawn. Where only a bound is given, the exact number is not on record here.

As for `O=c1ccc2nccc3c4ccc(O)cc4n1c23`, the EC50 with KB is 2 µg/mL (≈ 8.47 µM); in assay [1] it was greater than 20 µg/mL; in assay [2] it was 3.5 µg/mL (≈ 14.8 µM); in [3], 5.4 µg/mL (≈ 22.9 µM); in assay [4], 3.8 µg/mL (≈ 16.1 µM); in assay [5], 2.6 µg/mL (≈ 11 µM). The EC50 turned out to be 4.8 µg/mL (≈ 20.3 µM) in assay [6] and 1.5 µg/mL (≈ 6.35 µM) in the assay on P388.
In the case of `COc1ccc2c3cc[n+]([O-])c4ccc(=O)n(c2c1)c34`, the EC50 in the assay with KB is 3.8 µg/mL (≈ 14.3 µM); in assay [1], greater than 20 µg/mL; in assay [2] it was 4.5 µg/mL (≈ 16.9 µM); in assay [3], 6.5 µg/mL (≈ 24.4 µM); in [4] it was 5.2 µg/mL (≈ 19.5 µM); in assay [5], 6 µg/mL (≈ 22.5 µM). In addition, the results for the EC50 (in [6]; with P388) were 8.1 µg/mL (≈ 30.4 µM) and 11.7 µg/mL (≈ 43.9 µM), respectively.
`O=c1ccc2c3c(cc[n+]2[O-])c2ccc(O)cc2n13`: the EC50 in the assay with KB was 4.8 µg/mL (≈ 19 µM); in [1] it was greater than 20 µg/mL; in assay [2], 4.9 µg/mL (≈ 19.4 µM); in assay [3], 7 µg/mL (≈ 27.8 µM); in [4] it was 5.1 µg/mL (≈ 20.2 µM); in assay [5] it was 3.5 µg/mL (≈ 13.9 µM). Besides, the EC50 in assay [6] is 7.5 µg/mL (≈ 29.7 µM); with P388, 12 µg/mL (≈ 47.6 µM).
As to `COc1ccc2c3ccnc4ccc(=O)n(c2c1)c43`, the EC50 in the assay on P388 worked out at 1.4 µg/mL (≈ 5.59 µM).
What is called IC50 is the concentration at which inhibition is half-maximal. With `COc1ccc2c(c1)[nH]c1c(CCC(=O)O)nccc12`, the figures for the IC50 in the assay with Plasmodium falciparum [7] and in the assay on Plasmodium falciparum [8] were 3.14 µg/mL (≈ 11.6 µM) and 2.98 µg/mL (≈ 11 µM), respectively.
On to `C[C@@H]1CC[C@H]2[C@@H](C)C(=O)O[C@@H]3O[C@@]4(C)CC[C@@H]1[C@]32OO4` [ARTEMISININ], for which the 50% inhibitory concentration (IC50) in the assay on Plasmodium falciparum [7] was 0.0027 µg/mL (≈ 0.00956 µM); in the assay on Plasmodium falciparum [8] it was 0.0018 µg/mL (≈ 0.00638 µM).
For `C=C1[C@@H](O)[C@@]2(O)OC[C@]34[C@H]2[C@@]2(C)[C@H](O)C(=O)C=C(C)[C@@H]2C[C@H]3OC(=O)[C@H](O)[C@@]14O` [EURYCOMANONE], the EC50 with KB was 1.9 µg/mL (≈ 4.65 µM); in assay [1], 0.8 µg/mL (≈ 1.96 µM); in [2] it was 0.2 µg/mL (≈ 0.49 µM); in assay [3], 8.2 µg/mL (≈ 20.1 µM); in [4], 14.3 µg/mL (≈ 35 µM); in assay [5], 1.1 µg/mL (≈ 2.69 µM). In addition, the EC50 in assay [6] is 1.2 µg/mL (≈ 2.94 µM); with P388 it was greater than 20 µg/mL. The concentration for half-maximal inhibition (IC50) with Plasmodium falciparum [7] was 0.0477 µg/mL (≈ 0.117 µM); in the assay on Plasmodium falciparum [8], 0.0481 µg/mL (≈ 0.118 µM).
`OC(c1cc(C(F)(F)F)nc2c(C(F)(F)F)cccc12)C1CCCCN1` (configuration not stated) [MEFLOQUINE] had a half-inhibitory concentration (IC50) in the assay on Plasmodium falciparum [7] of 0.0095 µg/mL (≈ 0.0251 µM).
On to `C=C[C@H]1CN2CC[C@H]1C[C@H]2[C@H](O)c1ccnc2ccc(OC)cc12` [QUININE], for which the IC50 came to 0.0194 µg/mL (≈ 0.0598 µM) in the assay with Plasmodium falciparum [7] and 0.114 µg/mL (≈ 0.353 µM) in the assay with Plasmodium falciparum [8].
